Columns and labels:
Assay type in all cases: cell-based
[1] = target: T1, 17-beta-hydroxysteroid dehydrogenase type 3 (Homo sapiens) (UniProt P37058); experiment: Inhibition of 17Beta-HSD3 expressed in homogenized HEK293 cells assessed as transformation of [14C]-4-androstene-3,17-dione into [14C]-testosterone in presence of NADPH at 0.01 uM
T1 sequence (whole entry): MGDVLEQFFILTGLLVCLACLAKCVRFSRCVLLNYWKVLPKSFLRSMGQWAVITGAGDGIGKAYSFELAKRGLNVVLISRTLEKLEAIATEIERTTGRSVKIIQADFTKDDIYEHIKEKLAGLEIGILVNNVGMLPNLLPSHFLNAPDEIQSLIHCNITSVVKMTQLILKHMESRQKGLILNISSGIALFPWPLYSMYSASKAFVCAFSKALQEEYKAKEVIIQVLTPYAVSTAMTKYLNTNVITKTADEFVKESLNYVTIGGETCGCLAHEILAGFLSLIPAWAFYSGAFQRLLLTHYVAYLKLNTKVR
How it was run: (§1)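 HEK-293 cells overexpressing 17β-HSD3 were briefly homogenized. The enzyme assay measured conversion of 50 nM [4-14C]-4-androstene-3,17-dione to [14C]-testosterone with NADPH in excess (5 mM). Inhibitor was dissolved in ethanol, and the ethanol-only control was used to derive % inhibition at each concentration. Error 10%.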

[2] = target: T1, 17-beta-hydroxysteroid dehydrogenase type 3 (Homo sapiens); experiment: Inhibition of 17Beta-HSD3 expressed in homogenized HEK293 cells assessed as transformation of [14C]-4-androstene-3,17-dione into [14C]-testosterone in presence of NADPH at 0.1 uM; how it was run: as §1
[3] = target: T1, 17-beta-hydroxysteroid dehydrogenase type 3 (Homo sapiens); experiment: Inhibition of 17Beta-HSD3 expressed in intact HEK293 cells assessed as transformation of [14C]-4-androstene-3,17-dione into [14C]-testosterone in presence of NADPH at 1 uM after 1 hr incubation
How it was run: (§2)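 HEK-293 cells were grown in MEM with 10% FBS at 37 °C under 5% CO2, seeded at 200,000 cells/well, and transfected with 2 µg/well of a 17β-HSD3 expression plasmid. Intact cells then got 50 nM [4-14C]-4-androstene-3,17-dione plus inhibitor in ethanol (0.5% v/v) for 1 h. Radiolabelled steroids were extracted from the medium and quantified. Triplicate; % transformation was used to derive IC50.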

[4] = target: T1, 17-beta-hydroxysteroid dehydrogenase type 3 (Homo sapiens); experiment: Inhibition of 17Beta-HSD3 expressed in intact HEK293 cells assessed as transformation of [14C]-4-androstene-3,17-dione into [14C]-testosterone in presence of NADPH at 0.1 uM after 1 hr incubation; how it was run: as §2
[5] = target: T1, 17-beta-hydroxysteroid dehydrogenase type 3 (Homo sapiens); experiment: Inhibition of 17Beta-HSD3 expressed in homogenized HEK293 cells assessed as transformation of [14C]-4-androstene-3,17-dione into [14C]-testosterone in presence of NADPH at 1 uM; how it was run: as §1

Compound	inhibition [1]	inhibition [2]	inhibition [3]	inhibition [4]	inhibition [5]
C[C@]12CC[C@](O)(CN3CCN(C(=O)C4CCCCC4)CC3)C[C@@H]1CC[C@@H]1[C@@H]2CC[C@]2(C)C(=O)CC[C@@H]12	19%	75%	70%	–	–
C[C@]12CC[C@](O)(CN3CCN(Cc4cccnc4)CC3)C[C@@H]1CC[C@@H]1[C@@H]2CC[C@]2(C)C(=O)CC[C@@H]12	10%	33%	63%	–	–
C[C@@H]1CN(Cc2cccc(SC(F)(F)F)c2)[C@@H](C)CN1C[C@@]1(O)CC[C@@]2(C)[C@@H](CC[C@@H]3[C@@H]2CC[C@]2(C)C(=O)CC[C@@H]32)C1	18%	88%	58%	–	–
C[C@@H]1CN(Cc2cccnc2)[C@@H](C)CN1C[C@@]1(O)CC[C@@]2(C)[C@@H](CC[C@@H]3[C@@H]2CC[C@]2(C)C(=O)CC[C@@H]32)C1	17%	47%	58%	–	–
C[C@]12CC[C@](O)(CN3CCN(Cc4cccc(SC(F)(F)F)c4)CC3)C[C@@H]1CC[C@@H]1[C@@H]2CC[C@]2(C)C(=O)CC[C@@H]12	3%	91%	62%	–	–
CCN(CCN1C[C@]2(CC[C@@]3(C)[C@@H](CC[C@@H]4[C@@H]3CC[C@]3(C)C(=O)CC[C@@H]43)C2)OC1=O)C1CCCCC1	2%	21%	–	2%	72%
C[C@@H]1CN(Cc2cccc(Cl)c2)[C@@H](C)CN1C[C@@]1(O)CC[C@@]2(C)[C@@H](CC[C@@H]3[C@@H]2CC[C@]2(C)C(=O)CC[C@@H]32)C1	26%	84%	55%	–	–
Cc1cccc(OCCN2C[C@]3(CC[C@@]4(C)[C@@H](CC[C@@H]5[C@@H]4CC[C@]4(C)C(=O)CC[C@@H]54)C3)OC2=O)c1	13%	85%	–	40%	95%
C[C@]12CC[C@@]3(C[C@@H]1CC[C@@H]1[C@@H]2CC[C@]2(C)C(=O)CC[C@@H]12)CN(CCBr)C(=O)O3	17%	69%	–	31%	93%
Cc1ccc(CN2C[C@]3(CC[C@@]4(C)[C@@H](CC[C@@H]5[C@@H]4CC[C@]4(C)C(=O)C(C)(C)C[C@@H]54)C3)OC2=O)cc1	2%	22%	–	18%	74%
Cc1ccc(CN2C[C@]3(CC[C@@]4(C)[C@@H](CC[C@@H]5[C@@H]4CC[C@]4(C)C(=O)CC[C@@H]54)C3)OC2=O)cc1	17%	81%	–	38%	93%
Cc1cccc(S(=O)(=O)CCN2C[C@]3(CC[C@@]4(C)[C@@H](CC[C@@H]5[C@@H]4CC[C@]4(C)C(=O)CC[C@@H]54)C3)OC2=O)c1	0%	52%	–	5%	93%
C[C@]12CC[C@](O)(CN3CCN(S(=O)(=O)c4cccc(C(F)(F)F)c4)CC3)C[C@@H]1CC[C@@H]1[C@@H]2CC[C@]2(C)C(=O)CC[C@@H]12	21%	82%	71%	–	–
CCCN(CCC)CCN1C[C@]2(CC[C@@]3(C)[C@@H](CC[C@@H]4[C@@H]3CC[C@]3(C)C(=O)CC[C@@H]43)C2)OC1=O	0%	10%	–	8%	62%
C[C@]12CC[C@](O)(CN3CCN(Cc4cccc(Cl)c4)CC3)C[C@@H]1CC[C@@H]1[C@@H]2CC[C@]2(C)C(=O)CC[C@@H]12	26%	85%	75%	–	–
CCN(CCN1C[C@]2(CC[C@@]3(C)[C@@H](CC[C@@H]4[C@@H]3CC[C@]3(C)C(=O)CC[C@@H]43)C2)OC1=O)Cc1ccccc1	14%	71%	–	40%	93%
CN1CCN(C[C@@]2(O)CC[C@@]3(C)[C@@H](CC[C@@H]4[C@@H]3CC[C@]3(C)C(=O)CC[C@@H]43)C2)CC1	0%	0%	–	2%	40%
